# According to ChEMBL document CHEMBL4371072, “Structure-Activity Relationship Studies and Plasmodium Life Cycle Profiling Identifies Pan-Active N-Aryl-3-trifluoromethyl Pyrido[1,2- a]benzimidazoles Which Are Efficacious in an in Vivo Mouse Model of Malaria” (J Med Chem, 2019):
# Key:
# Hemozoin = assay: Inhibition of beta hematin formation after 5 hrs by NP40 detergent-based assay
# Plasmodium falciparum [1] = assay: (§1) Antiplasmodial activity against chloroquine-sensitive asexual blood stage of Plasmodium falciparum NF54 infected in human RBC assessed as reduction in [3H]hypoxanthine incorporation preincubated for 48 hrs followed by [3H]hypoxanthine addition measured after 24 hrs by liquid scintillation counting method; assay type: functional, organism-based
# Method in brief: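 Asexual blood-stage P. falciparum NF54 assay, run as a modified [3H]-hypoxanthine incorporation assay. Values are the mean of n ≥ 2 assays; determinations differing more than 3-fold were excluded. Chloroquine and artesunate served as controls.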
# Plasmodium falciparum [2] = assay: as §1, with “chloroquine-resistant” for “chloroquine-sensitive”, “K1” for “NF54”; assay type: functional, organism-based
# Method in brief: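 Asexual blood-stage P. falciparum K1 (multidrug resistant) screened by modified [3H]-hypoxanthine incorporation assay; IC50 as mean of n ≥ 2 assays, replicates differing above 3-fold excluded; chloroquine and artesunate controls.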
# [3] = Resistance index, ratio of IC50 for chloroquine-resistant asexual blood stage of Plasmodium falciparum K1 infected in human RBC to IC50 for chloroquine-sensitive asexual blood stage of Plasmodium falciparum NF54 infected in human RBC; assay type: functional
# [4] = Metabolic stability in Balb/c mouse liver microsomes assessed as parent compound remaining at 0.1 uM after 30 mins in presence of NADPH by LC-MS/MS analysis; conditions: liver microsomes
# [5] = Metabolic stability in human liver microsomes assessed as parent compound remaining at 0.1 uM after 30 mins in presence of NADPH by LC-MS/MS analysis; conditions: liver microsomes
# Plasmodium falciparum [6] = assay: Antiplasmodial activity against chloroquine-sensitive final late stage of Plasmodium falciparum NF54-Mal8p1.16-GFP-Luc gametocytes after 24 hrs by BacTiter-Glo assay; assay type: functional, organism-based; conditions: NF54, 24 h
# Method in brief: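 Late-stage PfNF54 gametocytes produced in vitro; gametocytocidal IC50 via luciferase reporter and ATP bioluminescence platforms; n=3 independent biological replicates in technical triplicates, ± S.E.M.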
# [7] = Selectivity index, ratio of IC50 for CHO cells to IC50 for chloroquine-sensitive asexual blood stage of Plasmodium falciparum NF54 infected in human RBC; assay type: toxicity; conditions: Chinese hamster, read-out: Ratio IC50
# Method in brief: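 Selectivity index taken as the ratio of the CHO-cell IC50 to the P. falciparum NF54 IC50.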
# CHO = assay: Cytotoxicity against CHO cells after 48 hrs by MTT assay; assay type: cell-based; conditions: Cricetulus griseus
# [8] = Half life in human liver microsomes at 0.1 uM in presence of NADPH by LC-MS/MS analysis; conditions: liver microsomes
# [9] = Half life in Balb/c mouse liver microsomes at 0.1 uM in presence of NADPH by LC-MS/MS analysis; conditions: liver microsomes
# Plasmodium berghei = assay: Antimalarial activity against liver stage form of luciferase transfected Plasmodium berghei sporozoites infected in human HuH7 cells preincubated with host cells for 1 hr followed by plasmodial infection and measured after 48 hrs by bioluminescence method; assay type: functional, organism-based; conditions: Huh-7
IC50 (Plasmodium falciparum [1]),SMILES,also measured
5.62 µM,CN(C)c1ccc(Nc2cc(C(F)(F)F)c(C#N)c3nc4ccccc4n23)cc1,
> 2.32 µM,CS(=O)(=O)c1ccc(Nc2cc(C(F)(F)F)c(C#N)c3nc4ccccc4n23)cc1,
4.8 µM,N#Cc1c(C(F)(F)F)cc(NCc2ncccn2)n2c1nc1ccccc12,
> 2.36 µM,CNC(=O)c1ccc(CNc2cc(C(F)(F)F)c(C#N)c3nc4ccccc4n23)cc1,
> 2.21 µM,N#Cc1c(C(F)(F)F)cc(Nc2ccc(CN3CCOCC3)cc2)n2c1nc1ccccc12,IC50 (Hemozoin): 50 µM
3.18 µM,COc1ccc(CNc2cc(C(F)(F)F)c(C#N)c3nc4ccccc4n23)cc1,
2.6 µM,N#Cc1c(C(F)(F)F)cc(NCc2cnccn2)n2c1nc1ccccc12,
4.97 µM,CC(Nc1cc(C(F)(F)F)c(C#N)c2nc3cc(Cl)c(Cl)cc3n12)c1ccc(S(C)(=O)=O)cc1 (stereo not drawn),IC50 (Hemozoin): 32 µM
> 6 µM,NC(=O)c1c(C(F)(F)F)cc(NCc2ccc(F)cc2)n2c1nc1ccccc12,
1.42 µM,N#Cc1c(C(F)(F)F)cc(NCc2ccccn2)n2c1nc1cc(Cl)c(Cl)cc12,"remaining at 0.5 h, 0.1 µM [4]: 31%; IC50 (Hemozoin): 59 µM; remaining at 0.5 h, 0.1 µM [5]: 72%; IC50 (Plasmodium falciparum [6]): 2.48 µM; selectivity ratio [7]: 0.5; IC50 (CHO): 0.75 µM; half-life at 0.1 µM [8]: 63 min; half-life at 0.1 µM [9]: 18 min"
> 2.82 µM,Cc1csc(Nc2cc(C(F)(F)F)c(C#N)c3nc4ccccc4n23)n1,
2.26 µM,COc1ccc(Nc2cc(C(F)(F)F)c(C#N)c3nc4ccccc4n23)cc1,
> 2.52 µM,N#Cc1c(C(F)(F)F)cc(Nc2ccnc(F)c2)n2c1nc1ccccc12,
> 2.83 µM,N#Cc1c(C(F)(F)F)cc(Nc2ccccc2)n2c1nc1ccccc12,
12.6 µM,CS(=O)(=O)c1ccc(CNc2cc(C(F)(F)F)c(C#N)c3nc4ccccc4n23)cc1,
> 2.28 µM,CN(C)C(=O)c1ccc(CNc2cc(C(F)(F)F)c(C#N)c3nc4ccccc4n23)cc1,
2.98 µM,CN(C)c1ccc(CNc2cc(C(F)(F)F)c(C#N)c3nc4ccccc4n23)cc1,
6.11 µM,N#Cc1c(C(F)(F)F)cc(NCc2ccccc2)n2c1nc1ccccc12,
4.42 µM,N#Cc1c(C(F)(F)F)cc(Nc2cnccn2)n2c1nc1ccccc12,
10.2 µM,N#Cc1c(C(F)(F)F)cc(NCc2ccc(S(N)(=O)=O)cc2)n2c1nc1ccccc12,
> 2.69 µM,N#Cc1c(C(F)(F)F)cc(Nc2ncccn2)n2c1nc1ccccc12,

SMILES,IC50 (Plasmodium falciparum [1]),also measured
N#Cc1c(C(F)(F)F)cc(NS(=O)(=O)c2ccc(OC(F)(F)F)cc2)n2c1nc1cc(Cl)c(Cl)cc12,6.73 µM,IC50 (Hemozoin): 78 µM; IC50 (Plasmodium falciparum [2]): 5.85 µM; Ratio IC50 [3]: 0.87
NC(=O)c1c(C(F)(F)F)cc(NCc2ccc(OC(F)(F)F)cc2)n2c1nc1ccccc12,5.16 µM,IC50 (Plasmodium falciparum [2]): 7.59 µM; Ratio IC50 [3]: 1.47
C[C@H]1[C@H](OC(=O)CCC(=O)O)O[C@@H]2O[C@@]3(C)CC[C@H]4[C@H](C)CC[C@@H]1[C@@]24OO3 [ARTESUNATE],0.004 µM,IC50 (Plasmodium falciparum [2]): 0.003 µM
N#Cc1ccc(S(=O)(=O)Nc2cc(C(F)(F)F)c(C#N)c3nc4cc(Cl)c(Cl)cc4n23)cc1,5.64 µM,
N#Cc1c(C(F)(F)F)cc(NCc2ccc(OC(F)(F)F)cc2)n2c1nc1ccccc12,0.92 µM,selectivity ratio [7]: > 241; IC50 (Plasmodium berghei): 0.48 µM; IC50 (CHO): > 222 µM; IC50 (Plasmodium falciparum [2]): 0.84 µM; Ratio IC50 [3]: 0.91
FC(F)(F)Oc1ccc(Nc2cc(C(F)(F)F)cc3nc4ccccc4n23)cc1,4.24 µM,IC50 (Plasmodium falciparum [2]): 3.36 µM; Ratio IC50 [3]: 0.79
N#Cc1c(C(F)(F)F)cc(Nc2cccc(OC(F)(F)F)c2)n2c1nc1ccccc12,0.39 µM,IC50 (Plasmodium falciparum [2]): 0.23 µM; Ratio IC50 [3]: 0.58
